The results in this text go back to ChEMBL document CHEMBL1138748, “A prodrug approach toward the development of water soluble fluoroquinolones and structure--activity relationships of quinoline-3-carboxylic acids” (2004).

In brackets after ≈: the same amount, converted by molar mass.

Usually MIC stands for the smallest concentration in the dilution series that meets the test's criterion for growth inhibition. Higher therefore signals a need for much substance.

Format in all cases: functional
One assay concerns Escherichia coli. The assay is described as follows: Antibacterial activity against Escherichia coli strain 25922. An outline of the steps: (§1)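 Broth microdilution MIC run to NCCLS standards: serial 2-fold dilutions in cation-adjusted Mueller–Hinton broth, inoculum ~5 × 10^5 CFU/mL, incubated 35 °C for 18–24 h. Trays were read by eye, and the MIC was taken as the lowest concentration giving complete growth inhibition (no visible turbidity).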

For the next assay, the system named is Pseudomonas aeruginosa. Description: Antibacterial activity against Pseudomonas aeruginosa strain 27853. The method, boiled down: as §1
For the next assay, the system named is Enterococcus faecalis. The assay is described as follows: Antibacterial activity against Enterococcus faecalis strain 29212. The method, boiled down:
as §1

Assay [1] has as its system Staphylococcus aureus. Description: Antibacterial activity against Staphylococcus aureus strain St au 29213. An outline of the steps: as §1
Assay [2] relates to Staphylococcus aureus. Description: Antibacterial activity against Staphylococcus aureus strain St au 33591 MRSA. The method, boiled down:
as §1

As for `C[C@H](N)[C@@H]1CCN(c2cc3c(cc2F)c(=O)c(C(=O)O)cn3-c2ccc(O)cc2)C1`, the MIC in the assay with Escherichia coli was determined as 1.56 µg/mL (≈ 3.79 µM); in the assay with Pseudomonas aeruginosa it was 25 µg/mL (≈ 60.8 µM); against Enterococcus faecalis, 6.25 µg/mL (≈ 15.2 µM); against Staphylococcus aureus [1] it was 0.4 µg/mL (≈ 0.972 µM); against Staphylococcus aureus [2] it was 0.4 µg/mL (≈ 0.972 µM).
As to `CN1CCC2CN(c3nc4c(cc3F)c(=O)c(C(=O)O)cn4-c3ccc(O)cc3)CC21` (stereo not given), the MIC was found to be 0.1 µg/mL (≈ 0.236 µM) with Escherichia coli; 6.25 µg/mL (≈ 14.7 µM) in the assay with Pseudomonas aeruginosa; 1.56 µg/mL (≈ 3.68 µM) in the assay on Enterococcus faecalis; 0.2 µg/mL (≈ 0.471 µM) in the assay on Staphylococcus aureus [1]; 0.2 µg/mL (≈ 0.471 µM) against Staphylococcus aureus [2].
With `C[C@@H](N)[C@H]1CCN(c2cc3c(cc2F)c(=O)c(C(=O)O)cn3-c2ccc(O)cc2)C1`, the MIC against Escherichia coli stood at 3.13 µg/mL (≈ 7.61 µM); against Pseudomonas aeruginosa it was 50 µg/mL (≈ 122 µM); in the assay with Enterococcus faecalis, 25 µg/mL (≈ 60.8 µM); against Staphylococcus aureus [1] it was 1.56 µg/mL (≈ 3.79 µM); with Staphylococcus aureus [2], 1.56 µg/mL (≈ 3.79 µM).
Turning to `N[C@@H]1CCC[C@@H]2CN(c3cc4c(cc3F)c(=O)c(C(=O)O)cn4-c3ccc(O)cc3)C[C@@H]21`, the MIC came out at 3.13 µg/mL (≈ 7.15 µM) against Escherichia coli; 12.5 µg/mL (≈ 28.6 µM) against Pseudomonas aeruginosa; 1.56 µg/mL (≈ 3.57 µM) against Enterococcus faecalis; 0.2 µg/mL (≈ 0.457 µM) in the assay with Staphylococcus aureus [1]; 0.2 µg/mL (≈ 0.457 µM) against Staphylococcus aureus [2].
Take `N[C@@H]1CN(c2cc3c(cc2F)c(=O)c(C(=O)O)cn3-c2ccc(O)cc2)CC12CC2`: the MIC was 0.2 µg/mL (≈ 0.488 µM) in the assay on Escherichia coli; 1.56 µg/mL (≈ 3.81 µM) with Pseudomonas aeruginosa; 0.78 µg/mL (≈ 1.91 µM) against Enterococcus faecalis; 0.2 µg/mL (≈ 0.488 µM) against Staphylococcus aureus [1]; 0.1 µg/mL (≈ 0.244 µM) in the assay with Staphylococcus aureus [2].
In the case of `NC1CCN(c2cc3c(cc2F)c(=O)c(C(=O)O)cn3-c2ccc(O)cc2)C1` (stereo not given), the MIC is 0.4 µg/mL (≈ 1.04 µM) in the assay with Escherichia coli; 1.56 µg/mL (≈ 4.07 µM) against Pseudomonas aeruginosa; 3.13 µg/mL (≈ 8.16 µM) in the assay with Enterococcus faecalis; 0.4 µg/mL (≈ 1.04 µM) in the assay with Staphylococcus aureus [1]; 0.4 µg/mL (≈ 1.04 µM) in the assay with Staphylococcus aureus [2].
Turning to `C[C@@H]1CN(c2cc3c(cc2F)c(=O)c(C(=O)O)cn3-c2ccc(O)cc2)C[C@H](C)N1`, the MIC is 0.1 µg/mL (≈ 0.243 µM) with Escherichia coli; 3.13 µg/mL (≈ 7.61 µM) against Pseudomonas aeruginosa; 3.13 µg/mL (≈ 7.61 µM) against Enterococcus faecalis; 0.2 µg/mL (≈ 0.486 µM) in the assay on Staphylococcus aureus [1]; 0.4 µg/mL (≈ 0.972 µM) against Staphylococcus aureus [2].
As to `O=C(O)c1cn(-c2ccc(O)cc2)c2nc(N3CCNCC3)c(F)cc2c1=O`, the MIC came to 1.56 µg/mL (≈ 4.06 µM) against Escherichia coli; 3.13 µg/mL (≈ 8.14 µM) against Pseudomonas aeruginosa; 12.5 µg/mL (≈ 32.5 µM) in the assay with Enterococcus faecalis; 1.56 µg/mL (≈ 4.06 µM) in the assay on Staphylococcus aureus [1]; 1.56 µg/mL (≈ 4.06 µM) in the assay with Staphylococcus aureus [2].
For `COc1c(N2C[C@@H](C)N[C@@H](C)C2)c(F)cc2c(=O)c(C(=O)O)cn(-c3ccc(O)cc3)c12`, the MIC against Escherichia coli was determined as 1.56 µg/mL (≈ 3.53 µM); in the assay with Pseudomonas aeruginosa, 50 µg/mL (≈ 113 µM); in the assay on Enterococcus faecalis, 50 µg/mL (≈ 113 µM); in the assay on Staphylococcus aureus [1] it was 3.13 µg/mL (≈ 7.09 µM); against Staphylococcus aureus [2], 6.25 µg/mL (≈ 14.2 µM).
`NCC1CCN(c2cc3c(cc2F)c(=O)c(C(=O)O)cn3-c2ccc(O)cc2)C1` (stereo not given): the MIC was 1.56 µg/mL (≈ 3.93 µM) with Escherichia coli; 25 µg/mL (≈ 62.9 µM) in the assay with Pseudomonas aeruginosa; 6.25 µg/mL (≈ 15.7 µM) with Enterococcus faecalis; 0.4 µg/mL (≈ 1.01 µM) against Staphylococcus aureus [1]; 0.78 µg/mL (≈ 1.96 µM) in the assay on Staphylococcus aureus [2].
On the same counts, the results for `COc1c(N2CCC(N)C2)c(F)cc2c(=O)c(C(=O)O)cn(-c3ccc(O)cc3)c12` (stereo not given) are 1.56 µg/mL (≈ 3.77 µM), 6.25 µg/mL (≈ 15.1 µM), 25 µg/mL (≈ 60.5 µM), 1.56 µg/mL (≈ 3.77 µM) and 1.56 µg/mL (≈ 3.77 µM).
The matching figures for `O=C(O)c1cn(-c2ccc(O)cc2)c2cc(N3CC4CC3CN4)c(F)cc2c1=O` (stereo not given): 1.56 µg/mL (≈ 3.95 µM), 6.25 µg/mL (≈ 15.8 µM), 12.5 µg/mL (≈ 31.6 µM), 0.78 µg/mL (≈ 1.97 µM) and 0.78 µg/mL (≈ 1.97 µM).
The matching figures for `CN1CCCC2CN(c3cc4c(cc3F)c(=O)c(C(=O)O)cn4-c3ccc(O)cc3)CC21` (stereo not given): 0.2 µg/mL (≈ 0.457 µM), 6.25 µg/mL (≈ 14.3 µM), 3.13 µg/mL (≈ 7.15 µM), 0.2 µg/mL (≈ 0.457 µM) and 0.4 µg/mL (≈ 0.914 µM).
`O=C(O)c1cn(-c2ccc(O)cc2)c2nc(N3CC4CCCNC4C3)c(F)cc2c1=O` (stereo not given): the MIC in the assay with Escherichia coli turned out to be 1.56 µg/mL (≈ 3.68 µM); against Pseudomonas aeruginosa, 1.56 µg/mL (≈ 3.68 µM); against Enterococcus faecalis, 3.13 µg/mL (≈ 7.37 µM); with Staphylococcus aureus [1], 0.4 µg/mL (≈ 0.942 µM); in the assay on Staphylococcus aureus [2], 0.4 µg/mL (≈ 0.942 µM).
